From the array DNA melting data of Ke et al. (doi:10.1101/2024.01.08.574731) come the findings set out here.

The nature of data set [1]: folding enthalpy; higher = less favourable; fluorescence melt of hairpins on a sequencing array, two-state fit. The settings on record: sodium 0.088 M. In short, it runs like this: (§1)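 Library hairpins on a sequenced MiSeq flow cell carried annealed Cy3 and quencher oligos, and their Cy3 fluorescence was imaged in 50 mM Na-HEPES pH 8.0 with 25 mM NaCl, in 2.5 °C steps up to 60 °C. Signals were normalised to Cy3 before quenching and to control constructs. Melting temperature and folding enthalpy were obtained from bootstrapped two-state fits, combined by inverse-variance weighting across four replicates, and the fitted temperatures were then raised by 9.35 °C to match UV melts.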

Data set [2] in a line: melting temperature; fluorescence melt of hairpins on a sequencing array, two-state fit, raised by 9.35 °C to match UV melts. As to conditions: sodium 0.088 M. In short, it runs like this: as §1

In the case of GCACGCCGAAAGGCCTGC (((.(((....))).))), in data set [1], the folding enthalpy is -23.2 kcal/mol. The Tm in data set [2] was 48.8 °C.

Regarding GATCTCAGCAGAGATC ((((((....)))))), the folding enthalpy in data set [1] is -31.9 kcal/mol. For the same sequence, the Tm in data set [2] came out at 58.2 °C.

As to GATCGGAATCCCGATC ((((((....)))))), the folding enthalpy in data set [1] is -36.3 kcal/mol. For the same sequence, the Tm in data set [2] was determined as 53.9 °C.

As for GCCGGATCGAAAGATGGC (((..(((....)))))), the folding enthalpy in data set [1] was -17.6 kcal/mol. Besides, in data set [2], the Tm stood at 46 °C.

In the case of GGCCAGGGAAACTTGGCC (((((.(....).))))), in data set [1], the folding enthalpy is -35.7 kcal/mol. Besides, in data set [2], the Tm stood at 57 °C.

As for GGTATCGAAAGATACC ((((((....)))))), the folding enthalpy in data set [1] is -43.2 kcal/mol. Also, the Tm in data set [2] is 62.1 °C.

For the sequence GGGTCCGCGAAAGCGCCC (((..(((....)))))), the folding enthalpy in data set [1] is -14.9 kcal/mol. Besides, the Tm in data set [2] is 40 °C.

In the case of GATCAGGCGGCTGATC ((((((....)))))), in data set [1], the folding enthalpy was -47.8 kcal/mol. For the same sequence, the Tm in data set [2] is 53.2 °C.

Consider GTAGTGGGAAACCGCTAC ((((.((....)).)))), for which the folding enthalpy in data set [1] was -48.7 kcal/mol. Also, the Tm in data set [2] was 51.5 °C.

Regarding CGCACGGAAACGTCGGCG ((((((....)))..))), the folding enthalpy in data set [1] is -24 kcal/mol. Moreover, the Tm in data set [2] is 46.6 °C.

On to GGTGGCGAAAGCCCCACC ((((((....)))..))), for which the folding enthalpy in data set [1] was -11.1 kcal/mol. The Tm in data set [2] turned out to be 49.8 °C.

For the sequence GGACGACGAAAGTCTTCC (((.(((....))).))), the folding enthalpy in data set [1] was -27.1 kcal/mol. The Tm in data set [2] came to 48.9 °C.

With GTGGAAGGAAACTTTCAC (((.(((....))).))), the folding enthalpy in data set [1] was -33 kcal/mol. For the same sequence, in data set [2], the Tm came out at 43.2 °C.

Consider GATCAAGACTTGATC ((((((...)))))), for which the folding enthalpy in data set [1] was -32.4 kcal/mol. The Tm in data set [2] was found to be 43.4 °C.

In the case of GGAGCCGGAAACGGCTTC (.(((((....))))).), the folding enthalpy in data set [1] was -15 kcal/mol. In addition, in data set [2], the Tm came to 60.8 °C.

Consider GGTGTAGGAAACTACGCC ((.((((....)))).)), for which the folding enthalpy in data set [1] is -43.2 kcal/mol. Also, in data set [2], the Tm stood at 52.3 °C.

As to GCTGCGCCGAAAGGCAGC (((..(((....)))))), the folding enthalpy in data set [1] was -11.5 kcal/mol. Besides, the Tm in data set [2] turned out to be 61.1 °C.

In the case of GCATTGCGAAAGCTAAGC ((.(.((....)).).)), the folding enthalpy in data set [1] was -14.8 kcal/mol. Also, in data set [2], the Tm stood at 43.7 °C.

Turning to GCCTAACGAAAGTTGGC (((.(((....)))))), the folding enthalpy in data set [1] was -31.3 kcal/mol. Also, the Tm in data set [2] is 53.7 °C.

Take GATGGCGGAAACGCTGTC ((..(((....)))..)): the folding enthalpy in data set [1] was -17.1 kcal/mol. Further, in data set [2], the Tm worked out at 44 °C.

Regarding GCTTATGGAAACATAGGC ((.((((....)))).)), in data set [1], the folding enthalpy was -32.8 kcal/mol. The Tm in data set [2] worked out at 41.6 °C.

For GAAAACCGAAAGGTCTTC (((.(((....))).))), the folding enthalpy in data set [1] was -18.9 kcal/mol. Moreover, the Tm in data set [2] was found to be 35.8 °C.

GTCCCTGAAAAGGGAC ((((((....)))))): the folding enthalpy in data set [1] is -34.6 kcal/mol. The Tm in data set [2] turned out to be 67.7 °C.

As to GACGTGACGAAAGTCGTC (((..(((....)))))), the folding enthalpy in data set [1] was -14.2 kcal/mol. For the same sequence, in data set [2], the Tm was 49.4 °C.

For GGAAGGGGAAACCTTTCC ((((.((....)).)))), the folding enthalpy in data set [1] was -23.4 kcal/mol. Besides, the Tm in data set [2] was found to be 43.3 °C.

GATCGCCTCGCGATC ((((((...)))))): the folding enthalpy in data set [1] is -30.2 kcal/mol. For the same sequence, the Tm in data set [2] was 68.7 °C.

Regarding GGCGTAACGAAAGTTGCC (((..(((....)))))), the folding enthalpy in data set [1] was -25.3 kcal/mol. Besides, the Tm in data set [2] is 48.9 °C.

As for GGAAGGGGAAACCCTCCC ((.((((....)))).)), the folding enthalpy in data set [1] was -21 kcal/mol. Besides, in data set [2], the Tm was determined as 41.1 °C.

With GTTTTAGGAAACTAGAAC (((.(((....))).))), the folding enthalpy in data set [1] was -11.5 kcal/mol. Moreover, the Tm in data set [2] is 27.9 °C.

For the sequence GCTCGTGGAAACGTGAGC ((((..(....)..)))), the folding enthalpy in data set [1] is -21.3 kcal/mol. For the same sequence, in data set [2], the Tm is 46.2 °C.

As for GATCTACGCATAGATC ((((((....)))))), the folding enthalpy in data set [1] is -28.5 kcal/mol. The Tm in data set [2] was found to be 42.7 °C.

On to GCATACGAAAGTAGTTGC ((((((....)))..))), for which the folding enthalpy in data set [1] is -17.5 kcal/mol. In data set [2], the Tm came out at 33.1 °C.

For GGTCGGTCGAAAGACACC (((..(((....)))))), the folding enthalpy in data set [1] was -13.4 kcal/mol. For the same sequence, the Tm in data set [2] is 33.4 °C.

On to GATAGCACGAAAGTGATC (((..(((....)))))), for which the folding enthalpy in data set [1] is -9.8 kcal/mol. Further, in data set [2], the Tm was 28.4 °C.

On to GGGGTCGGAAACGGCCCC ((((.((....)).)))), for which the folding enthalpy in data set [1] is -31.7 kcal/mol. Further, the Tm in data set [2] was determined as 67.9 °C.

Turning to GAGTTCGCGAAAGCGCTC (((..(((....)))))), the folding enthalpy in data set [1] is -6.78 kcal/mol. Further, the Tm in data set [2] was 25.9 °C.

As for GGTGGCGAAAGCCTGACC ((((((....)))..))), the folding enthalpy in data set [1] was -14.2 kcal/mol. Besides, in data set [2], the Tm was 41.9 °C.
